From PubChem BioAssay AID1217 (Sanford-Burnham Center for Chemical Genomics, 2008)
Among all 190,000 compounds or so, about 1,300 (0.68%) were called active. The list comes from a sample in which actives are over-represented; it also holds similar structures and randomly drawn compounds. Values without a mark were called inactive.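 The calls were made as follows: active = primary screen inhibition at 20 µM above a set limit (cut at about 50% in these data); inactive = the rest.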

Each compound was assayed on diaphorase (Clostridium kluyveri) (assay: compounds blocking diaphorase resazurin reduction – biochemical, uHTS, resorufin fluorescence, counter-screen for diaphorase-coupled primary assays, primary screen (AID 1217;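 also: plate controls were DMSO with full reaction for no effect and wells lacking NADH for full effect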)). Conditions: diaphorase resazurin-to-resorufin fluorescence, NADH, 16 min; at 20 µM; stronger effect = higher value; bacterial (C. kluyveri) enzyme, not human.
Method in brief: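 Test system: Clostridium kluyveri diaphorase enzyme / Quantity: diaphorase at 0.14 U/mL in enzyme working solution / Incubation: 16-min room-temperature incubation before reading / Benchmarks: NADH-free wells as positive control, DMSO-only neutral wells / Signal: resorufin fluorescence 544/590 nm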

Q: How did the inhibition turn out when O=C(CSc1ncn[nH]1)Nc1ccnc2ccccc12 was run?
A: -2.2%

Q: How did the inhibition turn out when C=CCNC(=S)NNC(=O)COc1c(Cl)cc(Cl)cc1Cl was run?
A: 10.5%

Q: How did the inhibition turn out when COc1cccc(C(=O)Oc2cc(C)[nH]c(=O)c2[N+](=O)[O-])c1 was run?
A: 15.4%

Q: For COc1ccc(N2CCN(c3ccc([N+](=O)[O-])nc3)CC2)cc1, which inhibition is on record?
A: -1%

Q: How did the inhibition turn out when CCc1ccc(NC2Nc3cc(C)nn3S2)cc1 (stereo unspecified) was run?
A: 8.9%

Q: How did the inhibition turn out when CCCCCC(=O)Nc1ccc(C(=O)N/N=C/c2ccc([N+](=O)[O-])cc2)cc1 was run?
A: 4.9%

Q: With CC(C)(C)NC(=O)COc1ccc(CNc2ccc3[nH]c(=O)[nH]c3c2)cc1 as the compound, how does the inhibition read?
A: 54.2% (active)

Q: With Clc1ccccc1CSc1nnc(-c2ccco2)c(-c2ccco2)n1 as the compound, how does the inhibition read?
A: 46.2%

Q: How did the inhibition turn out when CC1=CC(C)(C)N(C(=O)CSc2nnc(-c3ccccc3)o2)c2ccc(C)cc21 was run?
A: 6.9%

Q: CCCCN(C)C(=O)c1ccc2c(c1)N(CC)C(=O)c1ccccc1S2(=O)=O was tested. Which inhibition did it give?
A: 4.6%

Q: With COc1cc(/C=N/n2c(C)n[nH]c2=S)ccc1OCc1ccccc1 as the compound, how does the inhibition read?
A: 32%

Q: How did the inhibition turn out when Cc1cccc(C2c3[nH]c4ccccc4c3CCN2C(=O)c2cc(-c3cccn3C)n[nH]2)n1 (stereo unspecified) was run?
A: 37%

Q: Which inhibition does the source give for CC(C)(C)N(CC#CCC(O)(c1ccccc1)C1CCCC1)CCO (stereo unspecified) here?
A: 57.2% (active)

Q: With Cc1coc(C)c1C(=O)CC1(O)C(=O)N(C)c2ccc(Cl)cc21 (stereo unspecified) as the compound, how does the inhibition read?
A: 51.4% (active)

Q: COc1ccc(NC(=O)Nc2ccc3nsnc3c2)cc1 was tested. Which inhibition did it give?
A: 15.1%

Q: How did the inhibition turn out when CC1CC1C(=O)OCC(=O)c1c(N)n(C)c(=O)n(C)c1=O (stereo unspecified) was run?
A: -19.7%

Q: Which inhibition does the source give for COC(=O)c1ccc(CSc2nc3ccccc3c(=O)n2-c2cccc(OC)c2)o1 here?
A: 39.9%

Q: With Oc1c(CN2CCN(c3ccc(F)cc3)CC2)cc(Cl)c2cccnc12 as the compound, how does the inhibition read?
A: 14.9%

Q: How did the inhibition turn out when CC1CCC2(CC1)NC(=O)N(Cc1nnc(-c3cccs3)o1)C2=O (stereo unspecified) was run?
A: 8.2%

Q: How did the inhibition turn out when Cc1cccc(NC(=S)NCCc2ccc(F)cc2)c1C was run?
A: 1.1%

Q: O=C(CN1C(=O)c2cccc3cccc1c23)Nc1ccccc1 was tested. Which inhibition did it give?
A: -6.4%

Q: With O=C(CSc1n[nH]c(-c2cccnc2)n1)Nc1ccnc2ccccc12 as the compound, how does the inhibition read?
A: 54% (active)

Q: Which inhibition does the source give for CC(C)(C)NC(=O)C(=O)NN=C1CCCCCCC1 here?
A: 3.8%

Q: CCOC(=O)C1CCN(C(=O)C2(NC(=O)Nc3cccc(F)c3)CCCCC2)CC1 was tested. Which inhibition did it give?
A: -16.4%

Q: With COCCN(CCOC)S(=O)(=O)c1ccc(/C(O)=C(\C#N)c2nc3ccccc3[nH]2)cc1 as the compound, how does the inhibition read?
A: 5.6%

Q: For CN1CCN(/N=C/c2ccc(-c3ccc([N+](=O)[O-])cc3)o2)CC1, which inhibition is on record?
A: -3.7%

Q: With CN(C)c1nc(-c2cccnc2)nc(-c2ccc(Cl)cc2)c1C#N as the compound, how does the inhibition read?
A: -10.7%

Q: With COCCNC(=O)Nc1ccc2nc(-c3ccco3)c(-c3ccco3)nc2c1 as the compound, how does the inhibition read?
A: 70.2% (active)

Q: With COc1cccc(NC(=O)c2ccc(S(=O)(=O)N(C)C)cc2)c1 as the compound, how does the inhibition read?
A: 5.6%

Q: How did the inhibition turn out when O=C(CSc1nnc(-c2cccnc2)n1Cc1ccco1)c1ccc(Cl)cc1 was run?
A: 16.4%

Q: For CC(C)N1CCC(N2CCN(Cc3cccnc3)CC2CCO)CC1 (stereo unspecified), which inhibition is on record?
A: -0.8%

Q: With C#Cc1ccc([C@@H]2C=C(C(=O)O)O[C@H](OCCCCO)C2)cc1 as the compound, how does the inhibition read?
A: 15%

Q: CCN(CC)c1ccc(/C=N/Nc2nc(C)cc(C)n2)c(O)c1 was tested. Which inhibition did it give?
A: 42.2%

Q: How did the inhibition turn out when c1cnn(-c2cc(N3CCOCC3)ncn2)c1 was run?
A: 15.6%

Q: How did the inhibition turn out when CC(C)C(C)(C#N)NC(=O)CSc1nncn1-c1ccccc1 (stereo unspecified) was run?
A: 12.5%

Q: CC(=O)c1c(O)cc2n(c1=O)-c1ccc(Cl)cc1C2(C)C was tested. Which inhibition did it give?
A: 18.3%

Q: Which inhibition does the source give for CCOc1ccc(-c2n[nH]c(=S)n2/N=C/c2cc3c(cc2[N+](=O)[O-])OCO3)cc1 here?
A: 41.6%

Q: How did the inhibition turn out when O=C(COC(=O)c1cc([N+](=O)[O-])ccc1NCc1ccccc1)NC1CCCCC1 was run?
A: 3%

Q: For COc1cc2sc(C)nc2cc1C, which inhibition is on record?
A: 6%

Q: How did the inhibition turn out when CC(=O)c1ccc(N2CCN(CC(=O)Nc3ccccc3N3CCOCC3)CC2)cc1 was run?
A: 4%

Q: O=C(Cc1ccc(-n2c(=O)[nH]c3ccccc3c2=O)cc1)N1CCN(c2cccc(Cl)c2)CC1 was tested. Which inhibition did it give?
A: 19.4%

Q: COc1ccc(S(=O)(=O)Nc2ccc(O)c(Sc3nc4ccccc4s3)c2)cc1 was tested. Which inhibition did it give?
A: 24.7%

Q: How did the inhibition turn out when Cc1cc(OCC(=O)NC2CCN(C)CC2)ccc1[N+](=O)[O-] was run?
A: 3.6%

Q: With Cc1cccc(C(=O)NNC(=O)c2cccc([N+](=O)[O-])c2)c1 as the compound, how does the inhibition read?
A: 10.9%

Q: COc1ccc2c(c1)C(C)=CC(C)(C)N2C(=O)CNCc1ccc2c(c1)OCO2 was tested. Which inhibition did it give?
A: 34.2%

Q: With CCCn1c(SCC(=O)N2CCc3ccccc32)nnc1-c1ccncc1 as the compound, how does the inhibition read?
A: 6.2%

Q: O=C1CC(=O)Nc2cc(S(=O)(=O)N3CCN(c4cccc(C(F)(F)F)c4)CC3)ccc2N1 was tested. Which inhibition did it give?
A: 0.3%

Q: For Cc1cc(C)nc(-n2nc(C)cc2NC(=O)c2ccc(F)cc2F)n1, which inhibition is on record?
A: 3.4%

Q: O=C(C(Cl)Cl)N1CCN(c2ccccn2)CC1 was tested. Which inhibition did it give?
A: 3%

Q: With O=C(COc1ccc(Cl)cc1)NCc1nnc(SCC(=O)NCC2CCCO2)o1 (stereo unspecified) as the compound, how does the inhibition read?
A: 3.2%

Q: With C[C@H](NC(=O)c1ccccc1Cl)C(=O)OCCOc1cccc(Cl)c1 as the compound, how does the inhibition read?
A: 11.2%

Q: For S=c1[nH]nc(-c2cccs2)n1/N=C/c1cccs1, which inhibition is on record?
A: 51.3% (active)

Q: For COc1ccccc1C1=Nc2cccc3cccc(c23)N1, which inhibition is on record?
A: 63.5% (active)

Q: O=C(Cn1nnc(-c2ccccc2)n1)NCc1ccc2c(c1)OCO2 was tested. Which inhibition did it give?
A: -5.8%

Q: For O=C(OCC1O[C@@H](OC(=O)c2cc(O)c(O)c(O)c2)[C@@H](OC(=O)c2cc(O)c(O)c(O)c2)[C@@H](OC(=O)c2cc(O)c(O)c(O)c2)[C@@H]1OC(=O)c1cc(O)c(O)c(O)c1)c1cc(O)c(O)c(O)c1 (stereo partly specified), which inhibition is on record?
A: 71.3% (active)

Q: How did the inhibition turn out when CC(=O)n1cc([C@@H]2C=C(C(=O)N3CCN(Cc4ccc5c(c4)OCO5)CC3)O[C@H](OCc3ccc(CO)cc3)C2)c2ccccc21 was run?
A: 53.6% (active)

Q: Which inhibition does the source give for CCc1ccc(N(CC(=O)Nc2sc3c(c2C(=O)OC)CCCC3)S(C)(=O)=O)cc1 here?
A: 28.6%

Q: Which inhibition does the source give for CCn1c(O)c(N=NC2=NC(=O)CS2)c2cc(C)ccc21 here?
A: 86.4% (active)

Q: How did the inhibition turn out when CC(C)(C)c1csc(NC2=NS(=O)(=O)c3ccccc32)n1 was run?
A: 15.4%

Q: For Cc1ccc(NC(=O)CSc2nnc(COc3ccccc3C)o2)cc1, which inhibition is on record?
A: 55.6% (active)

Q: O=C1CCCC2=C1C(c1cccs1)CC(=O)N2c1ccc(F)cc1 (stereo unspecified) was tested. Which inhibition did it give?
A: 6.3%
